Data from ChEMBL document CHEMBL1221334, “A class of novel carboline intercalators: Their synthesis, in vitro anti-proliferation, in vivo anti-tumor action, and 3D QSAR analysis” (Bioorg Med Chem, 2010).
The source made the active and inactive calls. No cut-off for these calls is given here.

Columns and labels:
CCRF S-180 [1] = assay: Antitumor activity against mouse S180 cells transplanted in ICR mouse assessed as inhibition of tumor weight at 8.9 umol/kg, ip; assay type: functional; details: CCRF S-180, ip
In short: (§1)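 S180 ascites cells, serially passaged weekly in mice, were implanted subcutaneously (1 × 10⁷ viable cells in NS) in the right axilla of male ICR mice aged 10–12 weeks. After 24 h, mice were randomized (10/group) and dosed ip daily with 8.9 µmol/kg in 0.2 ml NS for 7 days. Tumours were weighed 24 h after the last dose. Inhibition = [1 − Tw/Cw] × 100.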

Bel-7402 = assay: Cytotoxicity against human Bel7402 cells […] by MTT assay; assay type: functional, cell-based
In short: (§2)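 Cells (1 × 10⁴/ml) in RPMI-1640 were cultured 24 h at 37 °C in 5% CO₂. Medium was then renewed with compound (final 0.1–200 µM) and cells grown a further 48 h. MTT was added for 4 h, residues dissolved in DMSO and absorbance read. I% = (C − T)/C. IC50 is given as mean ± SD, n = 6.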

HeLa = assay: Cytotoxicity against human HeLa cells […] by MTT assay; assay type: functional, cell-based; in short: as §2
HepG2 = assay: Cytotoxicity against human HepG2 cells […] by MTT assay; assay type: functional, cell-based; in short: as §2
B16 = assay: Cytotoxicity against mouse B16 cells […] by MTT assay; assay type: functional, cell-based
K562 = assay: Cytotoxicity against human K562 cells […] by MTT assay; assay type: functional, cell-based; in short: as §2
Calf thymus DNA [2] = assay: Binding affinity to calf thymus DNA assessed as increase in viscosity; assay type: nucleic-acid assay; details: Bos taurus
In short: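 An Ostwald viscometer was held at 28 °C in phosphate buffer, with compound/DNA ratios of 0–0.36. Flow times were taken after 5 min of thermal equilibration. η = (t − t₀)/t₀, and data were plotted as (η/η₀)^1/3 versus binding ratio.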

Calf thymus DNA [3] = assay: Binding affinity to calf thymus DNA assessed as induction of hypochromatic effect by spectrophotometry; assay type: nucleic-acid assay; details: Bos taurus
In short: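 UV absorption spectra (220–400 nm) were recorded in PBS for CT DNA (final 240 µM), alone and with test compound at final concentrations of 27, 54, 81 and 108 µM. Hypochromicity and wavelength shift were assessed.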

Calf thymus DNA [4] = assay: Binding affinity to calf thymus DNA assessed as change in melting temperature; assay type: nucleic-acid assay; details: Bos taurus
In short: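 Thermal denaturation used CT DNA (100 µM) with test compound (18 µM) in PBS, pH 7.4, at a compound/DNA ratio of 0.18. Temperature was raised at 1 °C/min while absorbance at 260 nm was monitored.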

Calf thymus DNA [5] = assay: Binding affinity to calf thymus DNA assessed as decrease in fluorescence intensity at 8 to 72 uM by fluorescence spectroscopy; assay type: nucleic-acid assay; details: Bos taurus
CCRF S-180 [6] = assay: Antitumor activity against mouse S180 cells transplanted in ICR mouse assessed as inhibition of tumor weight at 0.89 umol/kg, ip; assay type: functional; details: CCRF S-180, ip
CCRF S-180 [7] = assay: Antitumor activity against mouse S180 cells transplanted in ICR mouse assessed as inhibition of tumor weight; assay type: functional, cell-based; in short: as §1
CCRF S-180 [8] = assay: Antitumor activity against mouse S180 cells transplanted in ICR mouse assessed as inhibition of tumor weight at 89 umol/kg, ip; assay type: functional; details: CCRF S-180, ip

| Compound | inhibition in vivo at 8.9 µmol/kg (CCRF S-180 [1]) [%] | IC50 (Bel-7402) [µM] | IC50 (HeLa) [µM] | IC50 (HepG2) [µM] | IC50 (B16) [µM] | IC50 (K562) [µM] | Activity (Calf thymus DNA [2]) | Activity (Calf thymus DNA [3]) [%] | Tm (Calf thymus DNA [4]) [°C] | Activity (Calf thymus DNA [5]) | inhibition in vivo at 0.89 µmol/kg (CCRF S-180 [6]) [%] | Activity (CCRF S-180 [7]) | inhibition in vivo at 89 µmol/kg (CCRF S-180 [8]) [%] |
| --- | --- | --- | --- | --- | --- | --- | --- | --- | --- | --- | --- | --- | --- |
| O=C(OCc1ccccc1)c1cc2c([nH]c3ccccc32)c(CCN[C@@H](Cc2c[nH]c3ccccc23)C(=O)OCc2ccccc2)n1 | 22.2 | 39 | 59.5 | 60 | 20.7 | 14.9 |  |  |  |  |  |  |  |
| O=C(OCc1ccccc1)c1cc2c([nH]c3ccccc32)c(CCN[C@@H](Cc2ccc(O)cc2)C(=O)OCc2ccccc2)n1 | 31.7 | 23.7 | 16.7 | > 100 | 24.5 | 18.9 |  |  |  |  |  |  |  |
| NC(=O)CC[C@H](NCCc1nc(C(=O)OCc2ccccc2)cc2c1[nH]c1ccccc12)C(=O)OCc1ccccc1 | -5.3 | 81.3 | 71 | 35.9 | 42.5 | > 100 |  |  |  |  |  |  |  |
| O=C(OCc1ccccc1)c1cc2c([nH]c3ccccc32)c(CCN[C@@H](CO)C(=O)OCc2ccccc2)n1 | 36.7 | 54.6 | 20.3 | 19.9 | 60.3 | 19.7 |  |  |  |  |  |  |  |
| CC(C)C[C@H](NCCc1nc(C(=O)OCc2ccccc2)cc2c1[nH]c1ccccc12)C(=O)OCc1ccccc1 | 50.9 | 43.5 | 22.5 | 25.2 | 50.2 | 21.5 | Dose-dependent effect | 53 | 13.8 | Active |  |  |  |
| O=C(OCc1ccccc1)c1cc2c([nH]c3ccccc32)c(CCN[C@@H](Cc2c[nH]cn2)C(=O)OCc2ccccc2)n1 | 35.4 | 36.9 | 63.6 | > 100 | 60 | 14.4 |  |  |  |  | 6.3 | Dose-dependent effect | 60.7 |
| CC[C@H](C)[C@H](NCCc1nc(C(=O)OCc2ccccc2)cc2c1[nH]c1ccccc12)C(=O)OCc1ccccc1 | 33.9 | > 100 | > 100 | > 100 | 19.2 | > 100 |  |  |  |  |  |  |  |
| C[C@@H](O)[C@H](NCCc1nc(C(=O)OCc2ccccc2)cc2c1[nH]c1ccccc12)C(=O)OCc1ccccc1 | 34.8 | > 100 | 15.2 | 26 | 38.4 | 38.3 |  |  |  |  |  |  |  |
| C[C@H](NCCc1nc(C(=O)OCc2ccccc2)cc2c1[nH]c1ccccc12)C(=O)OCc1ccccc1 | 22 | 100 | 76.4 | > 100 | 20.5 | 48.2 |  |  |  |  |  |  |  |
| CC(C)[C@H](NCCc1nc(C(=O)OCc2ccccc2)cc2c1[nH]c1ccccc12)C(=O)OCc1ccccc1 | 34 | 20.3 | 25.5 | 29.2 | 28.8 | 20.9 |  |  |  |  |  |  |  |
| NC(=O)C[C@H](NCCc1nc(C(=O)OCc2ccccc2)cc2c1[nH]c1ccccc12)C(=O)OCc1ccccc1 | 14 | > 100 | 97.2 | > 100 | 17.1 | 63.6 |  |  |  |  |  |  |  |
| CSCC[C@H](NCCc1nc(C(=O)OCc2ccccc2)cc2c1[nH]c1ccccc12)C(=O)OCc1ccccc1 | 15.3 | 25.8 | 28.8 | 18.7 | 61.1 | 13.5 |  |  |  |  |  |  |  |
| O=C(CNCCc1nc(C(=O)OCc2ccccc2)cc2c1[nH]c1ccccc12)OCc1ccccc1 | 3.5 | 53.2 | 26.8 | 50 | 75.4 | 47.1 |  |  |  |  |  |  |  |
| Nc1ccn([C@@H]2O[C@H](CO)[C@@H](O)[C@@H]2O)c(=O)n1 [CYTARABINE] | 24.3 | 34.2 |  | 0.2 |  | 33.5 |  |  |  |  | 6.8 |  | 54.8 |
| O=C(OCc1ccccc1)c1cc2c([nH]c3ccccc32)c(CCN[C@@H](Cc2ccccc2)C(=O)OCc2ccccc2)n1 | 6.6 | > 100 | > 100 | > 100 | 28.1 | > 100 |  |  |  |  |  |  |  |
| O=C(NCCCC[C@H](NCCc1nc(C(=O)OCc2ccccc2)cc2c1[nH]c1ccccc12)C(=O)OCc1ccccc1)OCc1ccccc1 | 28.9 | 14.9 | 33.9 | 36.3 | 49.4 | 15.4 |  |  |  |  |  |  |  |
| O=C(C[C@H](NCCc1nc(C(=O)OCc2ccccc2)cc2c1[nH]c1ccccc12)C(=O)OCc1ccccc1)OCc1ccccc1 | 56.1 | 60.3 | > 100 | > 100 | 11.1 | > 100 |  |  |  |  | 40.6 | Dose-dependent effect | 73.5 |
| O=C(OCc1ccccc1)c1cc2c([nH]c3ccccc32)c(CCN2CCC[C@H]2C(=O)OCc2ccccc2)n1 | 7.1 | 52.8 | 25.8 | 17.1 | 71.8 | 20.1 |  |  |  |  |  |  |  |
| O=C(CC[C@H](NCCc1nc(C(=O)OCc2ccccc2)cc2c1[nH]c1ccccc12)C(=O)OCc1ccccc1)OCc1ccccc1 | 29.4 | > 100 | 54.9 | 63.1 | 66.4 | 18.5 |  |  |  |  |  |  |  |
